Measured values taken from ChEMBL document CHEMBL4350958, “Rational Design of Short Peptide Variants by Using Kunitzin-RE, an Amphibian-Derived Bioactivity Peptide, for Acquired Potent Broad-Spectrum Antimicrobial and Improved Therapeutic Potential of Commensalism Coinfection of Pathogens” (J Med Chem, 2019).

Tests used:
Escherichia coli [1] = test: Antibacterial activity against Escherichia coli ATCC 25922 measured after 18 to 24 hrs in presence of FeCl3; assay type: functional
[2] = Therapeutic index, ratio of MHC10 for hemolytic activity in human RBC to MIC95 against Staphylococcus aureus ATCC 25923; assay type: toxicity; conditions: human red blood cells (erythrocytes), read-out: TI
Procedure, shortened: (§1)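 Therapeutic index = MHC divided by MIC. MHC is the lowest concentration giving >10% lysis of human RBC (1 h, 37 °C, 1-128 µM, A576). MIC is 95% growth inhibition by broth microdilution: bacteria in MHB 24 h at 37 °C; Candida in MOPS-buffered RPMI 1640 at (0.5–1) × 10^3 CFU mL−1, 48 h at 28 °C.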

Escherichia coli [3] = test: Antibacterial activity against Escherichia coli ATCC 25922 measured after 18 to 24 hrs in presence of NaCl; assay type: functional
Erythrocyte = test: Hemolytic activity in human RBC measured after 1 hr; assay type: ADME, cell-based
Procedure, shortened: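 Fresh healthy-donor human erythrocytes at ~1% (v/v) in PBS pH 7.4, mixed 1:1 with peptide (1–128 µM), 1 h at 37 °C. After centrifugation at 1000×g, supernatant hemoglobin read at 576 nm. Untreated cells set 0% and 0.1% Triton X-100 set 100%. MHC defined as the concentration giving >10% hemolysis. Three or more independent experiments, triplicates.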

Escherichia coli [4] = test: Antibacterial activity against Escherichia coli ATCC 25922 measured after 18 to 24 hrs in presence of CaCl2; assay type: functional
Escherichia coli [5] = test: Antibacterial activity against Escherichia coli ATCC 25922 measured after 18 to 24 hrs in presence of NH4Cl; assay type: functional
[6] = Therapeutic index, ratio of MHC10 for hemolytic activity in human RBC to MIC95 against Escherichia coli ATCC 25922; assay type: toxicity; conditions: human red blood cells (erythrocytes), pooled result: one value given for 9 cell lines, strains, targets or settings, read-out: TI; procedure, shortened: as §1
[7] = Therapeutic index, ratio of MHC10 for hemolytic activity in human RBC to MIC95 against Candida albicans cgmcc2.2086; assay type: toxicity; conditions: human red blood cells (erythrocytes), read-out: TI; procedure, shortened: as §1
Candida parapsilosis = test: Antifungal activity against Candida parapsilosis cgmcc2.3989 measured after 48 hrs by broth microdilution method; assay type: functional; conditions: Lodderomyces parapsilosis, cgmcc2.3989, 48 h
Procedure, shortened: (§2)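 Modified CLSI M27-A2 microdilution. Yeast colonies were diluted in MOPS-buffered RPMI 1640 to a final (0.5–1) × 10^3 CFU mL−1 and mixed with an equal volume of peptide serially diluted in 0.2% BSA. After 48 h at 28 °C, MIC was read at A492 as the lowest concentration inhibiting 95% of growth. At least three independent experiments, each with three technical replicates.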

Escherichia coli [8] = test: Bactericidal activity against Escherichia coli K99 incubated for 24 hrs followed by replating on agar plate and measured after overnight incubation; assay type: functional; conditions: K99, 24 h, read-out: MBC>99.9
Procedure, shortened: (§3)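 Mid-log bacteria diluted in MHB to (0.5–1) × 10^5 CFU/mL and mixed 1:1 with peptide serially diluted in 0.2% BSA. After 24 h at 37 °C, 50 μL of each mixture was plated on agar and incubated overnight. MBC taken as the lowest concentration killing >99.9% of cells. At least three independent experiments, each with three technical replicates.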

Staphylococcus aureus [9] = test: Antibacterial activity against Staphylococcus aureus ATCC 29213 measured after 18 to 24 hrs in presence of KCl; assay type: functional
Staphylococcus aureus [10] = test: Bactericidal activity against Staphylococcus aureus ATCC 25923 incubated for 24 hrs followed by replating on agar plate and measured after overnight incubation; assay type: functional; conditions: ATCC 25923, 24 h, read-out: MBC>99.9
Procedure, shortened: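 After the 24 h, 37 °C MHB microdilution MIC assay, 50 μL from each well was plated on agar and incubated overnight. MBC taken as lowest peptide concentration killing >99.9% of cells. At least three independent experiments, each with three technical replicates.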

Candida tropicalis = test: Antifungal activity against Candida tropicalis cgmcc2.1975 measured after 48 hrs by broth microdilution method; assay type: functional; conditions: cgmcc2.1975, 48 h; procedure, shortened: as §2
[11] = Conformational stability in pH 7.4 sodium phosphate buffer assessed as absorption spectra at minimum dichroic band at 35 uM by CD spectra analysis; assay type: physicochemical; conditions: pH 7.4, 35 µM
Procedure, shortened: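 CD spectra from 190 to 250 nm of peptide at 35 μM in 10 mM PBS, 30 mM SDS micelles or 50% TFE, recorded in a 1.0-mm quartz cell. Ellipticity was converted to mean residue ellipticity. Three independent scans, each averaged over more than 3 runs.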

Escherichia coli [12] = test: Antibacterial activity against Escherichia coli 078 measured after 24 hrs; assay type: functional; conditions: Escherichia coli, 078, 24 h
Procedure, shortened: (§4)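 Broth microdilution adapted from NCCLS. Mid-log bacteria were diluted in MHB to a final (0.5–1) × 10^5 CFU mL−1. Peptides were serially diluted in 0.2% BSA and mixed with an equal volume of cells. After 24 h at 37 °C, MIC was read at A492 as the lowest concentration inhibiting 95% of growth. At least three independent experiments, each with three technical replicates.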

Staphylococcus aureus [13] = test: Antibacterial activity against Staphylococcus aureus ATCC 29213 measured after 18 to 24 hrs in presence of FeCl3; assay type: functional
Escherichia coli [14] = test: Antibacterial activity against Escherichia coli ATCC 25922 measured after 24 hrs; assay type: functional; conditions: ATCC 25922, 24 h; procedure, shortened: as §4
Escherichia coli [15] = test: Antibacterial activity against Escherichia coli ATCC 25922 measured after 18 to 24 hrs in presence of ZnCl2; assay type: functional
Escherichia coli [16] = test: Antibacterial activity against Escherichia coli UB1005 measured after 24 hrs; assay type: functional; conditions: UB1005, 24 h; procedure, shortened: as §4
Pseudomonas aeruginosa [17] = test: Antibacterial activity against Pseudomonas aeruginosa ATCC 27853 measured after 24 hrs; assay type: functional; conditions: ATCC 27853, 24 h; procedure, shortened: as §4
Escherichia coli [18] = test: Bactericidal activity against Escherichia coli 078 incubated for 24 hrs followed by replating on agar plate and measured after overnight incubation; assay type: functional; conditions: Escherichia coli, 078, 24 h; read-out: MBC>99.9
Procedure, shortened: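 After the 24 h, 37 °C MHB microdilution (0.5–1 × 10^5 CFU mL−1 inoculum, peptides diluted in 0.2% BSA), 50 μL from each well was plated on agar and incubated overnight. MBC was taken as the lowest concentration killing >99.9% of cells. Three or more independent experiments, each with triplicate technical replicates.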

Salmonella typhimurium = test: Bactericidal activity against Salmonella typhimurium ATCC 14028 incubated for 24 hrs followed by replating on agar plate and measured after overnight incubation; assay type: functional, Salmonella enterica subsp. enterica serovar Typhimurium; conditions: Salmonella enterica, ATCC 14028, 24 h; read-out: MBC>99.9; procedure, shortened: as §3
Pseudomonas aeruginosa [19] = test: Bactericidal activity against Pseudomonas aeruginosa ATCC 27853 incubated for 24 hrs followed by replating on agar plate and measured after overnight incubation; assay type: functional; conditions: ATCC 27853, 24 h, read-out: MBC>99.9; procedure, shortened: as §3
[20] = Therapeutic index, ratio of MHC10 for hemolytic activity in human RBC to MIC95 against Candida tropicalis cgmcc2.1975; assay type: toxicity; conditions: human red blood cells (erythrocytes), read-out: TI; procedure, shortened: as §1
Candida albicans = test: Antifungal activity against Candida albicans cgmcc2.2086 measured after 48 hrs in presence of NH4Cl by broth microdilution method; assay type: functional; conditions: cgmcc2.2086, 48 h
Escherichia coli [21] = test: Antibacterial activity against Escherichia coli K88 measured after 24 hrs; assay type: functional; conditions: K88, 24 h; procedure, shortened: as §4
Staphylococcus aureus [22] = test: Antibacterial activity against Staphylococcus aureus ATCC 29213 measured after 18 to 24 hrs in presence of CaCl2; assay type: functional

| Substance | MIC95 (Escherichia coli [1]) [µM] | selectivity ratio [2] | MIC95 (Escherichia coli [3]) [µM] | MHC10 (Erythrocyte) [µM] | MIC95 (Escherichia coli [4]) [µM] | MIC95 (Escherichia coli [5]) [µM] | selectivity ratio [6] | selectivity ratio [7] | MIC95 (Candida parapsilosis) [µM] | MBC (Escherichia coli [8]) [µM] | MIC95 (Staphylococcus aureus [9]) [µM] | MBC (Staphylococcus aureus [10]) [µM] | MIC95 (Candida tropicalis) [µM] | Wavelength of minimum CD band [11] [nm] | MIC95 (Escherichia coli [12]) [µM] | MIC95 (Staphylococcus aureus [13]) [µM] | MIC95 (Escherichia coli [14]) [µM] | MIC95 (Escherichia coli [15]) [µM] | MIC95 (Escherichia coli [16]) [µM] | MIC95 (Pseudomonas aeruginosa [17]) [µM] | other results |
| --- | --- | --- | --- | --- | --- | --- | --- | --- | --- | --- | --- | --- | --- | --- | --- | --- | --- | --- | --- | --- | --- |
| H-AARIILRARFR-NH2 | 4 | 90.5 | 32 | > 128 | 32 | 2 | 69.1 | 25.4 | 16 | 4 | 8 | 8 | 4 | 200 | 4 | 4 | 4 | 4 | 2 | 16 | MBC (Escherichia coli [18]): 4 µM; MBC (Salmonella typhimurium): 4 µM; MBC (Pseudomonas aeruginosa [19]): 32 µM; selectivity ratio [20]: 25.4; MIC95 (Candida albicans): 16 µM; MIC95 (Escherichia coli [21]): 2 µM; MIC95 (Staphylococcus aureus [22]): 16 µM |
| H-AARIILRGRFR-NH2 | 4 | 26.9 | 64 | > 128 | 64 | 8 | 54.3 | 5.04 | 64 | 8 | 8 | 32 | 16 | 200 | 4 | 8 | 4 | 4 | 4 | 16 | MBC (Escherichia coli [18]): 8 µM; MBC (Salmonella typhimurium): 8 µM; MBC (Pseudomonas aeruginosa [19]): 32 µM; selectivity ratio [20]: 5.04; MIC95 (Candida albicans): > 128 µM; MIC95 (Escherichia coli [21]): 2 µM; MIC95 (Staphylococcus aureus [22]): 64 µM |
| H-AARIILRIRFR-NH2 | 4 | 64 | 8 | 128 | 32 | 4 | 37.3 | 25.4 | 4 | 4 | 2 | 4 | 4 | 200 | 2 | 2 | 4 | 4 | 4 | 16 | MBC (Escherichia coli [18]): 4 µM; MBC (Salmonella typhimurium): 4 µM; MBC (Pseudomonas aeruginosa [19]): 32 µM; selectivity ratio [20]: 25.4; MIC95 (Candida albicans): 8 µM; MIC95 (Escherichia coli [21]): 2 µM; MIC95 (Staphylococcus aureus [22]): 16 µM |
| H-AARIILRLRFR-NH2 | 8 | 128 | 64 | > 128 | 32 | 4 | 64 | 50.8 | 4 | 4 | 2 | 4 | 4 | 200 | 4 | 4 | 4 | 4 | 4 | 8 | MBC (Escherichia coli [18]): 8 µM; MBC (Salmonella typhimurium): 8 µM; MBC (Pseudomonas aeruginosa [19]): 32 µM; selectivity ratio [20]: 50.8; MIC95 (Candida albicans): 8 µM; MIC95 (Escherichia coli [21]): 4 µM; MIC95 (Staphylococcus aureus [22]): 4 µM |
| H-AARIILRWFRR-NH2 | 2 | 53.8 | 8 | > 128 | 4 | 2 | 87.1 | 50.8 | 4 | 4 | 4 | 8 | 4 | 200 | 2 | 4 | 2 | 2 | 2 | 8 | MBC (Escherichia coli [18]): 4 µM; MBC (Salmonella typhimurium): 8 µM; MBC (Pseudomonas aeruginosa [19]): 16 µM; selectivity ratio [20]: 50.8; MIC95 (Candida albicans): 8 µM; MIC95 (Escherichia coli [21]): 2 µM; MIC95 (Staphylococcus aureus [22]): 8 µM |
